Reference: article PMC6210076 (ACS Omega, 2018)
Values joined by “and” are separate entries in the source; they are usually repeats but may differ in a detail not shown here. Identical values can stand only once.

Target: T1, HPA (Helix pomatia, UniProt Q2F1K8)
T1 sequence (Q2F1K8 20-121): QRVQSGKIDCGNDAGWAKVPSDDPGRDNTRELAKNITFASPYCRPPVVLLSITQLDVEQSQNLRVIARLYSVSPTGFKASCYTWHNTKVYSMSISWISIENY
Assay: Fluorescent microarray competition: Alexa Fluor 647-labeled HPA
Format: biochemical
Details: IC50,microarray (μM); SEM
In short: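 Glycoconjugates spotted in triplicate on NHS-coated glass slides from PBS pH 8.5 with 5% glycerol. Slides held 17−20 h at 70% humidity, then blocked 1 h at 37 °C in ethanolamine/boric acid/Tween 20 buffer pH 8.5. Probing in 16-well masks under slow agitation, then Tween-PBS washes. Scanned at 635 nm excitation. Mean fluorescence fitted against log competitor concentration.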

IC50: 180 µM and 301 µM and 687 µM and 449 µM
SMILES: CC(=O)N[C@H]1C(O)O[C@H](CO)[C@H](O)[C@@H]1O (stereo partly drawn) [GalNAc, N-acetyl-D-galactosamine]
